Experimental data as given in ChEMBL document CHEMBL1268877, “Novel rhodanine derivatives induce growth inhibition followed by apoptosis” (Bioorg Med Chem Lett, 2010).
Calls of active or inactive are those of the source. No cut-off for these calls is given here.

Legend:
[1] = Cytotoxicity against human 8E5 cells at 10 to 250 uM after 24 to 48 hrs by MTT assay; assay type: cell-based
CCRF-CEM [2] = test: Cytotoxicity against human CEM cells after 6 days by trypan blue assay; assay type: functional, cell-based
Method in brief: (§1)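 Trypan blue exclusion on CEM T-cell leukemia cells given 10, 50, 100 or 250 µM compound (DMSO as vehicle control); live cells counted every 24 h after addition until control culture reached stationary phase; independent experiments; IC50 estimated at 48 and 72 h.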

CCRF-CEM [3] = test: Cytotoxicity against human CEM cells at 250 uM after 6 days by trypan blue assay; assay type: functional, cell-based; method in brief: as §1
CCRF-CEM [4] = test: Cytotoxicity against human CEM cells at 10 to 250 uM after 24 to 48 hrs by MTT assay; assay type: functional, cell-based
Method in brief: (§2)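 CEM T-cell leukemia cells cultured with 10, 50, 100 and 250 µM compound (DMSO vehicle control), harvested after 24 and 48 h for MTT assay; percent viable cells calculated taking DMSO-treated cells as 100%; SD from three independent experiments.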

CCRF-CEM [5] = test: Cytotoxicity against human CEM cells after 48 hrs by trypan blue assay; assay type: functional, cell-based; method in brief: as §1
CCRF-CEM [6] = test: Cytotoxicity against human CEM cells after 72 hrs by trypan blue assay; assay type: functional, cell-based; method in brief: as §1
CCRF-CEM [7] = test: Cytotoxicity against human CEM cells at 10 to 250 uM by trypan blue assay; assay type: functional, cell-based; settings: TDE = time-dependent effect; method in brief: as §1
CCRF-CEM [8] = test: Induction of cell cycle arrest in human CEM cells assessed as accumulation at S phase at 10 to 50 uM after 48 hrs by propidium iodide staining-based FACS analysis; assay type: functional
Method in brief: (§3)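 CEM cells treated 48 h with 10, 20, 50, 100 or 250 µM compound or DMSO vehicle, then fixed, stained with propidium iodide and analysed by flow cytometry (10,000 cells per sample); percent cells in subG1, G1, S and G2/M quantified; SD from three independent experiments.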

CCRF-CEM [9] = test: Induction of cell cycle arrest in human CEM cells assessed as accumulation at subG1 phase at 10 to 250 uM after 48 hrs by propidium iodide staining-based FACS analysis; assay type: functional; method in brief: as §3
CCRF-CEM [10] = test: Cytotoxicity against human CEM cells at 10 to 250 uM by LDH release assay; assay type: functional, cell-based; settings: TDE = time-dependent effect
Method in brief: (§4)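 LDH release measured at 490 nm from CEM cells exposed to 10, 50, 100 and 250 µM compound for 24, 48 and 72 h; expressed as percent LDH release; SD from three independent experiments.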

CCRF-CEM [11] = test: Cytotoxicity against human CEM cells after 24 to 72 hrs by LDH release assay; assay type: functional, cell-based; method in brief: as §4
[12] = Cytotoxicity against human 8E5 cells at 250 uM after 24 to 48 hrs by MTT assay; assay type: cell-based
CCRF-CEM [13] = test: Induction of cell cycle arrest in human CEM cells assessed as decrease in accumulation at G1 phase at 10 to 250 uM after 48 hrs by propidium iodide staining-based FACS analysis; assay type: functional; method in brief: as §3
CCRF-CEM [14] = test: Antiproliferative activity against human CEM cells assessed as inhibition of [3H]thymidine incorporation at 10 to 250 uM after 24 to 48 hrs by scintillation counting; assay type: functional, cell-based
Method in brief: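 [3H]-thymidine added to CEM T-cell leukemia cells treated with 10, 50, 100 or 250 µM compound; radioactive counts per minute (cpm) calculated and plotted; data from independent experiments.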

CCRF-CEM [15] = test: Induction of apoptosis in human CEM cells assessed as chromosomal DNA fragmentation at 20 uM after 72 hrs by agarose gel electrophoresis; assay type: functional, cell-based
Method in brief: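 Chromosomal DNA extracted from CEM cells treated with 20 µM compound and harvested at 12, 24, 36, 48 and 72 h (DMSO control), then resolved on 1% agarose gel beside a 2-log DNA ladder.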

CCRF-CEM [16] = test: Induction of cell cycle arrest in human CEM cells assessed as decrease in accumulation at G2/M phase at 10 to 250 uM after 48 hrs by propidium iodide staining-based FACS analysis; assay type: functional; method in brief: as §3
CCRF-CEM [17] = test: Cytotoxicity against human CEM cells at 10 uM after 24 to 48 hrs by MTT assay; assay type: functional, cell-based; method in brief: as §2
CCRF-CEM [18] = test: Cytotoxicity against human CEM cells assessed as mild induction of ROS production at 20 uM after 4 hrs by H2DCFDA staining-based flow cytometry; assay type: functional, cell-based
Method in brief: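 CEM cells treated with 20 µM compound for 1, 2 and 4 h; ROS production quantified by flow cytometry, with unstained and dye-stained cells as references and H2O2 as positive control.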

| Compound | Activity [1] | Activity (CCRF-CEM [2]) | Activity (CCRF-CEM [3]) | Activity (CCRF-CEM [4]) | IC50 (CCRF-CEM [5]) | IC50 (CCRF-CEM [6]) | Activity (CCRF-CEM [7]) | Activity (CCRF-CEM [8]) | Activity (CCRF-CEM [9]) | Activity (CCRF-CEM [10]) | Activity (CCRF-CEM [11]) | Activity [12] | Activity (CCRF-CEM [13]) | inhibition (CCRF-CEM [14]) | Activity (CCRF-CEM [15]) | Activity (CCRF-CEM [16]) | Activity (CCRF-CEM [17]) | Activity (CCRF-CEM [18]) |
| --- | --- | --- | --- | --- | --- | --- | --- | --- | --- | --- | --- | --- | --- | --- | --- | --- | --- | --- |
| CCN1C(=O)C(=C(C)C)OC1=S | Non-toxic | Dose-dependent effect | Active | Active | 80 µM | 50 µM | tde |  |  |  |  |  |  |  |  |  |  |  |
| CCN1C(=O)/C(=C\c2ccccc2)SC1=S |  | Dose-dependent effect | Active |  | 8 µM | 6 µM | tde | Active | Active | tde | Dose-dependent effect | Toxic | Active | Active | Active | Active | Active | Active |
| CC(C)=C1C(=O)N(C)C(=S)N1C | Non-toxic | Dose-dependent effect | Active | Active | 70 µM | 40 µM | tde |  |  |  |  |  |  |  |  |  |  |  |
